# Data as given in article PMC3361572 (Chemistry & biology, 2012).
# pIC50: −log10 of the molar value.
# Tests used:
# hFAAH = target: T1, hFAAH (Homo sapiens, UniProt O00519); experiment: competitive ABPP, proteomes of transiently transfected HEK293T cells; format: biochemical
# T1 sequence (O00519 1-579): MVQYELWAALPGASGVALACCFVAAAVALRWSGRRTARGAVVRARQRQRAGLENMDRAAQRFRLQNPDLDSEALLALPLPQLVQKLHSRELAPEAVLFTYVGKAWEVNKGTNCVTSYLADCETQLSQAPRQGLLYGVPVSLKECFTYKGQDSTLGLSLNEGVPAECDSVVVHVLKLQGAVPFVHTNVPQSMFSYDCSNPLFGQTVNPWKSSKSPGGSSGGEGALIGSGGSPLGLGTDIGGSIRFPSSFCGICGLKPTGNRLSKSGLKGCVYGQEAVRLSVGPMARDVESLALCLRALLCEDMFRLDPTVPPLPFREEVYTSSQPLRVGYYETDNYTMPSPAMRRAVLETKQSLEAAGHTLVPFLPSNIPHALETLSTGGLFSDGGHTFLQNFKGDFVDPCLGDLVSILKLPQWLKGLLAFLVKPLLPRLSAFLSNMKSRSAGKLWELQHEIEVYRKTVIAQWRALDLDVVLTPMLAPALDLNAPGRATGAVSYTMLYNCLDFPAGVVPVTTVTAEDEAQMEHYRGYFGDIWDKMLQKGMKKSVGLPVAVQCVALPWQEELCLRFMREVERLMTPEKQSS
# MAGL [1] = target: T2, MAGL (Mus musculus, UniProt O35678); experiment: 2-AG substrate assay in mouse brain proteomes; format: biochemical
# T2 sequence (O35678 1-303): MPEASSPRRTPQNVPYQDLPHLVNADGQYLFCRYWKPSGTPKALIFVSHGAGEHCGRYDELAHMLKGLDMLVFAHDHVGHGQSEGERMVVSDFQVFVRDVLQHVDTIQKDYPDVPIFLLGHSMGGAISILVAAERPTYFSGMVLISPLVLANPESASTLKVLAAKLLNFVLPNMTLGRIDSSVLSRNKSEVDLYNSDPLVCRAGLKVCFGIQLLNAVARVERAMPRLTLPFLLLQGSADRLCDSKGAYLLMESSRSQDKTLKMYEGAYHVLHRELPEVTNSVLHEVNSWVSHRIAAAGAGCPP
# [2] = system: brain 2-AG, AA, AEA, PEA, OEA; experiment: brain lipid profile of inhibitor-treated mice; format: in vivo, mouse
# FAAH = target: T3, FAAH (Mus musculus, UniProt O08914); experiment: AEA hydrolytic activity of brain tissue from treated mice; format: in vivo; details: KML29-treated mice, 1–40 mg kg^−1 p.o.
# T3 sequence (O08914 1-579): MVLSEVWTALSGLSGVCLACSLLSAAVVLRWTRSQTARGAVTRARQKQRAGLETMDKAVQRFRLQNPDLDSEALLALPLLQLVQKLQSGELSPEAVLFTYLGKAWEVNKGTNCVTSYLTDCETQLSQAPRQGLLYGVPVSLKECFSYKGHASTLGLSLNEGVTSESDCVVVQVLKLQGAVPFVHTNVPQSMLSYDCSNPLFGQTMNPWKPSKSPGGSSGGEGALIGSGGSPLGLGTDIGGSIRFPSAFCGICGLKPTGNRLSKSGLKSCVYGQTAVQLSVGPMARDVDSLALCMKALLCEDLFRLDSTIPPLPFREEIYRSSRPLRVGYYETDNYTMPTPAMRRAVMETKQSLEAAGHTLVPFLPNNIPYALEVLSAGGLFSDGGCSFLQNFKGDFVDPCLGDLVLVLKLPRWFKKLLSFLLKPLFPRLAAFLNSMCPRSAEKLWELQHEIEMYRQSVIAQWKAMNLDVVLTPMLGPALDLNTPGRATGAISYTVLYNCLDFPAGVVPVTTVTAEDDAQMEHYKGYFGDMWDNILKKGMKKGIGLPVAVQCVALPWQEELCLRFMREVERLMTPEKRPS
# Outline: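 C57Bl/6 mice were dosed orally with the test compound (1–40 mg kg−1) or vehicle. The compound was dissolved in PEG by prolonged sonication and mild heating. Mice were killed after 4 h. Brain was analysed for 2-AG, AA, AEA, PEA and OEA, and brain proteomes for residual AEA and 2-AG hydrolysis (substrate assay). n = 3 mice/group, means ± SEM, compared with vehicle-treated mice.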
# MAGL [3] = target: T4, MAGL (Rattus norvegicus, UniProt Q8R431); experiment: competitive ABPP of brain from KML29-treated rats; format: in vivo; details: Wistar rats, 40 mg kg^−1 i.p., 4 h
# T4 sequence (Q8R431 1-303): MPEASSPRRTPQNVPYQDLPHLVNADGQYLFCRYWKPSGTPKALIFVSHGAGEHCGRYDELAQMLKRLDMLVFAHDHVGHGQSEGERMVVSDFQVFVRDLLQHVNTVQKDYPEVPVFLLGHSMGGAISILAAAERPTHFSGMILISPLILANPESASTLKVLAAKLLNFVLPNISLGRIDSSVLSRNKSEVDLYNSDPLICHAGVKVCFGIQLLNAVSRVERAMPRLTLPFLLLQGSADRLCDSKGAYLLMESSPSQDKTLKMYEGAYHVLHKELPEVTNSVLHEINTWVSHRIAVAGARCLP
# Outline: (§1)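 Wistar rats were injected i.p. with the test compound (1–40 mg kg−1) or vehicle. Vehicle was saline:emulphor:ethanol 18:1:1, with prolonged sonication and mild heating to dissolve. Rats were killed at 4 h. Brain, liver, lung and spleen proteomes were labelled with FP-Rh, separated by SDS-PAGE and scanned for in-gel fluorescence. Inhibition was scored as reduced probe labelling. n = 3 rats/group.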
# MAGL [4] = target: T4, MAGL; experiment: competitive ABPP of peripheral tissues from KML29-treated rats; format: in vivo; details: 4 h
# Outline: as §1
# [5] = system: brain 2-AG, AA, AEA, PEA, OEA; experiment: brain lipid profile of KML29-treated rats; format: in vivo, rat; details: 1–40 mg kg^−1 i.p., 4 h
# Outline: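 Wistar rats were given the test compound i.p. (1–40 mg kg−1, saline:emulphor:ethanol 18:1:1 vehicle) or vehicle and killed at 4 h. Brain 2-AG, AA, AEA, PEA and OEA levels were measured. Means ± SEM, n = 3 rats/group, with statistics against vehicle-treated rats.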
# [6] = dissolution in dosing vehicle; format: physicochemical
# Outline: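 Test compound was dissolved with prolonged sonication and mild heating. Vehicle was PEG for oral dosing, or saline:emulphor:ethanol (18:1:1) for i.p. dosing.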
smiles,measurement,setting,value
O=C(OC(C(F)(F)F)C(F)(F)F)N1CCC(C(O)(c2ccc3c(c2)OCO3)c2ccc3c(c2)OCO3)CC1 [KML29],cross-reactivity with hFAAH (competitive ABPP),hFAAH; lysates of HEK293T cells transfected with hFAAH,no-detectable cross-reactivity with hFAAH
same,pIC50,"hFAAH; read-out: IC50 (95% CI), human FAAH, competitive ABPP, transfected HEK293T cell proteome",< 4.30
same,inhibition of 2-AG hydrolysis,MAGL [1],potent inhibitor of 2-AG hydrolysis
same,"brain 2-AG and NAE levels, chronic dosing","[2]; 40 mg kg^−1 p.o., six days","selectively raise 2-AG, but not NAE levels"
same,peak increase in brain 2-AG over vehicle controls,"[2]; 20 and 40 mg kg^−1 p.o., 4 h",~ 10 fold
same,"brain levels of AEA, PEA and OEA","[2]; all tested doses p.o., 4 h",unaltered
same,change in brain 2-AG,"[2]; doses as low as 5 mg kg^−1 p.o., 4 h",significant elevations
same,change in brain arachidonic acid (AA),"[2]; p.o., 4 h, concomitant with 2-AG elevations",significant reductions
same,time of maximal elevations of 2-AG and reductions of AA in brain,[2]; single oral dose 20 mg kg^−1,1 h
same,brain AEA levels during time course,"[2]; single oral dose 20 mg kg^−1, 24 h period",unaltered
same,residual FAAH activity in brain proteomes (substrate assay),FAAH,lack of any effect on FAAH
same,inhibition of brain MAGL,MAGL [3],> 90%
same,MAGL inhibition in lung and spleen,MAGL [4]; 5 mg kg^−1 i.p.,complete MAGL inhibition
same,MAGL inhibition in liver,MAGL [4]; 20 mg kg^−1 i.p.,complete MAGL inhibition
same,brain AA levels,[5],decrease proportionally with the elevations in 2-AG
same,"brain AEA, PEA, or OEA",[5],without alteration
same,elevations in brain 2-AG,[5],approximately 10 fold
same,dissolution in vehicles for p.o. (PEG) or i.p. [saline:emulphor:ethanol (18:1:1)] administration,[6],Prolonged sonication and mild heating were also required
